Converted amounts (≈) assume the structure as drawn.
Key:
HEp-2 [1] = experiment: Cytotoxicity against human Hep2 cells at exponential phase of growth after 48 hrs by MTT assay; type: functional, cell-based
In short: (§1)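 Monolayers grown in DMEM with 5% fetal calf serum and penicillin-streptomycin at 37 °C, 5% CO2. 2×10^4 cells/well in lag or log phase were exposed for 48 h to a concentration series of compounds predissolved in DMSO. MTT formazan was dissolved in DMSO and read at 550 nm. IC50 taken from the curve; three independent experiments.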

Staphylococcus aureus = experiment: Antibacterial activity against Staphylococcus aureus ATCC 6538 after 24 hrs by broth dilution assay; type: functional
Vero [2] = experiment: Cytotoxicity against african green monkey Vero cells at lag phase of growth after 48 hrs by MTT assay; type: cell-based, Chlorocebus sabaeus; in short: as §1
Bacillus cereus = experiment: Antibacterial activity against Bacillus cereus ATCC 21772 after 24 hrs by broth dilution assay; type: functional
Proteus mirabilis = experiment: Antibacterial activity against Proteus mirabilis CECT 170 after 24 hrs by broth dilution assay; type: functional; settings: CECT 170, 24 h
In short: (§2)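 Microdilution in nutrient broth at 37 °C, about (1-5) × 10^5 cfu/mL inoculum, compounds in DMSO (≤1% v/v, matched DMSO controls), in triplicate. Growth followed by OD550. Wells without visible growth after 24 h on a rotary shaker were subcultured in duplicate onto nutrient agar and colonies counted after overnight incubation. MIC is the lowest concentration inhibiting growth at 24 h.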

[3] = tested on: Mycolicibacterium smegmatis; experiment: Antibacterial activity against Mycobacterium smegmatis ATCC 19420 after 48 hrs by broth dilution assay; type: functional; settings: ATCC 19420, 48 h
In short: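 Brain heart infusion broth with 0.06% Tween 80, 37 °C on a rotary shaker, inoculum about (1-5) × 10^5 cfu/mL, DMSO ≤1% v/v with matched controls, in triplicate. OD550 monitored.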

Candida albicans = experiment: Antibacterial activity against Candida albicans CECT 1039 after 24 hrs by broth dilution assay
A549 [4] = experiment: Cytotoxicity against human A549 cells at lag phase of growth after 48 hrs by MTT assay; type: functional, cell-based; settings: Homo sapiens, A549, 48 h; read-out: IC50; in short: as §1
Bacillus subtilis = experiment: Antibacterial activity against Bacillus subtilis ATCC 6051 after 24 hrs by broth dilution assay; type: functional
Vero [5] = experiment: Cytotoxicity against african green monkey Vero cells at exponential phase of growth after 48 hrs by MTT assay; type: cell-based, Chlorocebus sabaeus; in short: as §1
A549 [6] = experiment: Cytotoxicity against human A549 cells at exponential phase of growth after 48 hrs by MTT assay; type: functional, cell-based; in short: as §1
Escherichia coli = experiment: Antibacterial activity against Escherichia coli ATCC 9637 after 24 hrs by broth dilution assay; type: functional; settings: ATCC 9637, 24 h; in short: as §2
[7] = tested on: Staphylococcus epidermidis; experiment: Antibacterial activity against Staphylococcus epidermidis ATCC 14990 after 24 hrs by broth dilution assay; type: functional; in short: as §2
MCF7 [8] = experiment: Cytotoxicity against human […] cells at exponential phase of growth after 48 hrs by MTT assay; type: functional, cell-based; in short: as §1
HeLa [9] = experiment: Cytotoxicity against human HeLa cells at lag phase of growth after 48 hrs by MTT assay; type: functional, cell-based; in short: as §1
MCF7 [10] = experiment: Cytotoxicity against human MCF7 cells at lag phase of growth after 48 hrs by MTT assay; type: functional, cell-based; in short: as §1
Enterococcus faecalis = experiment: Antibacterial activity against Enterococcus faecalis ATCC 29212 after 24 hrs by broth dilution assay; type: functional; settings: ATCC 29212, 24 h
In short: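 Microdilution in brain heart infusion broth, shaken at 37 °C, about (1-5) × 10^5 cfu/mL start, DMSO ≤1% v/v with matched controls, in triplicate. OD550 read. Clear wells at 24 h were subcultured in duplicate onto brain heart infusion agar and counted after overnight incubation. MIC is the lowest concentration giving growth inhibition.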

Pseudomonas aeruginosa = experiment: Antibacterial activity against Pseudomonas aeruginosa AK958 after 24 hrs by broth dilution assay; type: functional; settings: AK958, 24 h; in short: as §2
Salmonella = experiment: Antibacterial activity against Salmonella CECT 4569 after 24 hrs by broth dilution assay; type: functional; settings: CECT 4569, 24 h; in short: as §2
HeLa [11] = experiment: Cytotoxicity against human HeLa cells at exponential phase of growth after 48 hrs by MTT assay; type: functional, cell-based; in short: as §1
HEp-2 [12] = experiment: Cytotoxicity against human Hep2 cells at lag phase of growth after 48 hrs by MTT assay; type: functional, cell-based; in short: as §1
[13] = Homo sapiens, HEp-2, 48 h, read-out: IC50
[14] = Chlorocebus sabaeus, Vero, 48 h, read-out: IC50
[15] = Homo sapiens, A549, 48 h, read-out: IC50
[16] = Homo sapiens, MCF7, 48 h, read-out: IC50
[17] = Homo sapiens, HeLa, 48 h, read-out: IC50

SMILES	MIC (Staphylococcus aureus)	MIC (Proteus mirabilis)	MIC [3]	MIC (Candida albicans)	MIC (Bacillus subtilis)	MIC (Escherichia coli)	MIC [7]	MIC (Enterococcus faecalis)	MIC (Pseudomonas aeruginosa)	MIC (Salmonella)	IC50 (HEp-2 [1]; [13])	IC50 (Vero [2]; [14])	MI50 (Bacillus cereus)	IC50 (A549 [4])	IC50 (Vero [5]; [14])	IC50 (MCF7 [8]; [16])	IC50 (HeLa [9]; [17])	IC50 (MCF7 [10]; [16])	IC50 (HeLa [11]; [17])	IC50 (HEp-2 [12]; [13])	also measured
Cc1coc2c1C(=O)C1=C(C2=O)[C@@]23CCCC(C)(C)[C@@H]2C[C@@H]1OC3=O	>40 µg/mL	> 40 µg/mL	> 40 µg/mL	>40 µg/mL	>40 µg/mL	> 40 µg/mL	>40 µg/mL	> 40 µg/mL	> 40 µg/mL	> 40 µg/mL		> 58.8 µM	>40 µg/mL	48.8 µM	> 58.8 µM	> 58.8 µM	> 58.8 µM	> 58.8 µM	> 58.8 µM		IC50 (A549 [6]; [15]): > 58.8 µM
CC(C)C1=CC2=C(C(=O)C1=O)[C@@]13CCCC(C)(C)[C@@H]1C[C@@H]2OC3=O	>40 µg/mL	> 40 µg/mL	> 40 µg/mL	>40 µg/mL	>40 µg/mL	> 40 µg/mL	>40 µg/mL	> 40 µg/mL	> 40 µg/mL	> 40 µg/mL	> 60 µM		>40 µg/mL				> 60 µM		40.2 µM	> 60 µM	
CC(=O)OC[C@H](C)C1=C(OC(C)=O)C(O)C2=C(C1=O)[C@@H]1C[C@H]3C(C)(C)CCC[C@]23C(=O)O1 (stereo partly specified)	>40 µg/mL	> 40 µg/mL	> 40 µg/mL	>40 µg/mL	>40 µg/mL	> 40 µg/mL	>40 µg/mL	> 40 µg/mL	> 40 µg/mL	> 40 µg/mL	> 45 µM	> 45 µM	>40 µg/mL		> 45 µM	> 45 µM	33.8 µM	> 45 µM	40.5 µM	> 45 µM	
CC(C)c1cc2c(c(O)c1O)[C@@]1(C(=O)O)CCCC(C)(C)[C@@H]1C[C@H]2Sc1ccccc1											18.9 µM	6.1 µM			21.1 µM		4.8 µM		11.1 µM	15.2 µM	
CC(C)C1=CC2=C(C(=O)C1=O)[C@@]13CCCC(C)(C)[C@@H]1[C@@H](O)[C@@H]2OC3=O [ISOROSMAQUINONE]											39.2 µM	> 60 µM			> 60 µM		25 µM		30.8 µM	39.5 µM	
Sc1ncnc2nc[nH]c12 [MERCAPTOPURINE ANHYDROUS]											318 µM	67.5 µM		47 µM	119 µM	5.8 µM	2.9 µM	1.4 µM	4.1 µM	431 µM	IC50 (A549 [6]; [15]): 49.3 µM

The next lines start with results.

MIC (Staphylococcus aureus)	MIC (Proteus mirabilis)	MIC [3]	MIC (Candida albicans)	MIC (Bacillus subtilis)	MIC (Escherichia coli)	MIC [7]	MIC (Enterococcus faecalis)	MIC (Pseudomonas aeruginosa)	MIC (Salmonella)	SMILES	IC50 (HEp-2 [1]; [13])	IC50 (Vero [2]; [14])	MI50 (Bacillus cereus)	IC50 (A549 [4])	IC50 (Vero [5]; [14])	IC50 (MCF7 [8]; [16])	IC50 (HeLa [9]; [17])	IC50 (MCF7 [10]; [16])	IC50 (HeLa [11]; [17])	IC50 (HEp-2 [12]; [13])	also measured
>40 µg/mL	> 40 µg/mL	> 40 µg/mL	>40 µg/mL	>40 µg/mL	> 40 µg/mL	>40 µg/mL	> 40 µg/mL	> 40 µg/mL	> 40 µg/mL	COC(=O)C1=C2C=C(C(C)C)COC2(O)[C@H]2OC(=O)[C@@]13CCCC(C)(C)[C@H]23 (stereo partly specified)	> 60 µM	> 60 µM	>40 µg/mL	> 60 µM	> 60 µM	42.6 µM	> 60 µM	> 60 µM	> 60 µM	> 60 µM	IC50 (A549 [6]; [15]): 39.4 µM
>40 µg/mL	> 40 µg/mL	> 40 µg/mL	>40 µg/mL	>40 µg/mL	> 40 µg/mL	>40 µg/mL	> 40 µg/mL	> 40 µg/mL	> 40 µg/mL	COc1c2c(c(O)c3c1[C@@H](C)CO3)[C@@]13CCCC(C)(C)[C@@H]1C[C@@H]2OC3=O			>40 µg/mL								IC50 (HEp-2 [1]; hep-2): Not Active; IC50 (Vero [2]; vero): Not Active; IC50 (Vero [5]; vero): Not Active; IC50 (A549 [6]; a549): Not Active; IC50 (MCF7 [8]; mcf7): Not Active; IC50 (HeLa [9]; hela): Not Active; IC50 (MCF7 [10]; mcf7): Not Active; IC50 (HeLa [11]; hela): Not Active; IC50 (HEp-2 [12]; hep-2): Not Active
>40 µg/mL	> 40 µg/mL	> 40 µg/mL	>40 µg/mL	>40 µg/mL	> 40 µg/mL	>40 µg/mL	> 40 µg/mL	> 40 µg/mL	> 40 µg/mL	COC(=O)C1=C(/C=C(\C(=O)OC)C(C)C)[C@@H]2C[C@H]3C(C)(C)CCC[C@]13C(=O)O2			>40 µg/mL								IC50 (HEp-2 [1]; hep-2): Not Active; IC50 (Vero [2]; vero): Not Active; IC50 (Vero [5]; vero): Not Active; IC50 (A549 [6]; a549): Not Active; IC50 (MCF7 [8]; mcf7): Not Active; IC50 (HeLa [9]; hela): Not Active; IC50 (MCF7 [10]; mcf7): Not Active; IC50 (HeLa [11]; hela): Not Active; IC50 (HEp-2 [12]; hep-2): Not Active
	> 40 µg/mL	> 40 µg/mL			> 40 µg/mL		> 40 µg/mL	> 40 µg/mL	> 40 µg/mL	CO/N=C(\C(=O)N[C@@H]1C(=O)N2C(C(=O)O)=C(COC(C)=O)CS[C@H]12)c1csc(N)n1 [CEFOTAXIME]											MIC (Staphylococcus aureus; Staphylococcus aureus, ATCC 6538, 24 h, read-out: MIC): 1.25 µg/mL (≈ 2.74 µM); MIC (Bacillus cereus; Bacillus cereus, ATCC 21772, 24 h): 10 µg/mL (≈ 22 µM); MIC (Bacillus subtilis; Bacillus subtilis, ATCC 6051, 24 h, read-out: MIC): 8 µg/mL (≈ 17.6 µM); MIC ([7]; Staphylococcus epidermidis, ATCC 14990, 24 h, read-out: MIC): 2.5 µg/mL (≈ 5.49 µM)

Source: ChEMBL document CHEMBL1154249, “Semisynthesis and biological evaluation of abietane-type diterpenes. Revision of the structure of rosmaquinone” (J Nat Prod, 2009)
